Here are results for three compounds from ChEMBL document CHEMBL4011636, “Utilization of an Active Site Mutant Receptor for the Identification of Potent and Selective Atypical 5-HT2C Receptor Agonists” (J Med Chem, 2017).

pEC50: −log10 of the molar value. Where only a bound is given, the exact number is not on record here.

Data set [1] is described as follows: Protein binding in human plasma. The data set is classed as ADME, cell-free. The following applies: read-out: PPB (converted).
Data set [2] deals with T1, 5-hydroxytryptamine receptor 2C (Homo sapiens, UniProt P28335).
T1 sequence (P28335 whole entry): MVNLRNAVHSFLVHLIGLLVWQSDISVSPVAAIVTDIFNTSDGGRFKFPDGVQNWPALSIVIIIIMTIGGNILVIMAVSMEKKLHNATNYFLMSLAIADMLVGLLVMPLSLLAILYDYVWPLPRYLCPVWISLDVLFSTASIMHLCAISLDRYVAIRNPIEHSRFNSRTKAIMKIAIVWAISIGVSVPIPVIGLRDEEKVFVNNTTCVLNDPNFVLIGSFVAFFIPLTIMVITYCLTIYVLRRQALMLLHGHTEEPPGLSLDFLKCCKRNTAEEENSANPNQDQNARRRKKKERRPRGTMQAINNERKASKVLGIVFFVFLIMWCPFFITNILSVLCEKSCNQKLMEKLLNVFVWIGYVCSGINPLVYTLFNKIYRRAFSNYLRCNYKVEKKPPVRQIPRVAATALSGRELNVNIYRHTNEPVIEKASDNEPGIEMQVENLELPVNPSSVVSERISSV
Description: Agonist activity at recombinant human 5-HT2C receptor expressed in HEK293E cells assessed as induction of intracellular Ca2+ levels after 90 secs by Fluo-4-dye based FLIPR assay. The data set is classed as functional, cell-based, HEK293. The gist of the method:
(§1)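 HEK293E cells stably expressing human receptor (VNV isoform for 5-HT2C; ~400−795 fmol/mg protein), grown in DMEM with 10% dialyzed FBS and G418. Cells plated at 20 000/well in serum-free DMEM overnight at 37 °C, then loaded 1 h at room temperature with 5 μM Fluo-4 in HBSS/25 mM HEPES. Eleven compound concentrations added on FLIPR, Ca2+ signal read for 90 s. EC50 from a four-parameter logistic fit, at least triplicate.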

Data set [3] in a line: Drug uptake in Sprague-Dawley rat brain at 30 mg/kg, po measured at 1 hr post dose by LC/MS-MS analysis. The data set is classed as ADME, organism-based. The following applies: read-out: Drug uptake. The method in brief: (§2)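 Male rats given 30 mg/kg orally in 0.15% docusate sodium/2% PVP-K/97.85% water. Plasma and brain were sampled at a single time point after dosing. Brain was diluted 1:2 (vol/weight) with water before homogenization (dilution factor 3). Concentrations were measured by LC/MS−MS after acetonitrile protein precipitation. Values are the average of three animals; B/P is the brain to plasma ratio.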

Data set [4] can be described thus: Metabolic stability in human liver microsomes assessed as parent compound remaining at […] after 10 mins. The class given is ADME, microsome. The following applies: read-out: Stability. In general terms: Liver microsomes are a subcellular fraction often used to study metabolism.
A short description of data set [5]: Half life in human microsomes. The class given is ADME, Microsome.
Data set [6] is described as follows: Permeability of compound at pH 5.5 by PAMPA. The data set is classed as physicochemical. The following applies: read-out: permeability. (In PAMPA a lipid-coated filter parts donor from acceptor wells.)
Data set [7] can be described thus: Half life in rat microsomes. The data set is classed as ADME, Microsome.
For data set [8], the target named is T2, 5-hydroxytryptamine receptor 2C (Homo sapiens) (UniProt P28335).
T2 sequence (whole entry): T1 sequence (P28335 whole entry)
The experiment in a line: Intrinsic activity at recombinant human 5-HT2C receptor expressed in HEK293E cells assessed as induction of intracellular Ca2+ levels after 90 secs by Fluo-4-dye based FLIPR assay relative to serotonin. The class given is functional, cell-based. The conditions noted are these: HEK293. The gist of the method: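 FLIPR Fluo-4 Ca2+ assay in HEK293E cells stably expressing the human receptor (VNV isoform for 5-HT2C), eleven-point concentration series, 90 s read. Response normalized to 3 μM serotonin on the same plate (defined as IA = 1). Intrinsic activity taken from a four-parameter logistic fit.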

Data set [9] in a line: Ratio of drug uptake in Sprague-Dawley rat brain to plasma at 30 mg/kg, po measured at 1 hr post dose by LC/MS-MS analysis. The class given is ADME, organism-based. The conditions noted are these: read-out: BPR. The method in brief:
as §2

In data set [10] the target is 5-hydroxytryptamine receptor 2B (Homo sapiens, UniProt P41595). Description: Agonist activity at recombinant human 5-HT2B receptor expressed in HEK293E cells assessed as induction of intracellular Ca2+ levels after 90 secs by Fluo-4-dye based FLIPR assay. The data set is classed as cell-based, HEK293. The method in brief:
as §1

Data set [11] is described as follows: Efflux ratio of permeability across basolateral to apical side in human Caco2 cells. The following applies: Caco-2. The data set is classed as ADME, cell-based.
Data set [12] is described as follows: Protein binding in rat plasma. The data set is classed as ADME, cell-free. The conditions noted are these: read-out: PPB (converted).
Data set [13] deals with 5-hydroxytryptamine receptor 2A (Homo sapiens, UniProt P28223). The experiment in a line: Agonist activity at recombinant human 5-HT2A receptor expressed in HEK293E cells assessed as induction of intracellular Ca2+ levels after 90 secs by Fluo-4-dye based FLIPR assay. The data set is classed as cell-based, HEK293. The method in brief: as §1
The nature of data set [14]: Permeability across basolateral to apical side in human Caco2 cells. The data set is classed as ADME, cell-based. The conditions noted are these: Caco-2, read-out: permeability. On the technique in general: Caco-2 cells form a polarised layer with tight junctions and transporters.
Data set [15] is described as follows: Plasma concentration in Sprague-Dawley rat at 30 mg/kg, po measured at 1 hr post dose by LC/MS-MS analysis. The class given is ADME, organism-based. The gist of the method:
as §2

Data set [16] in a line: Permeability of compound at pH 7.4 by PAMPA. The data set is classed as physicochemical. The conditions noted are these: read-out: permeability.
Data set [17] is described as follows: Metabolic stability in rat liver microsomes assessed as parent compound remaining at […] after 10 mins. The data set is classed as ADME, microsome. The following applies: read-out: Stability.
Data set [18] is described as follows: Permeability across apical to basolateral side in human Caco2 cells. The class given is ADME, cell-based. The following applies: Caco-2, read-out: permeability.
Data set [19] is described as follows: Ratio of drug uptake in Sprague-Dawley rat brain to plasma at 30 mg/kg, po measured at 2 hrs post dose by LC/MS-MS analysis. The class given is ADME, organism-based. The conditions noted are these: read-out: BPR. The method in brief:
as §2

Data set [20] can be described thus: Plasma concentration in Sprague-Dawley rat at 30 mg/kg, po measured at 2 hrs post dose by LC/MS-MS analysis. The class given is ADME, organism-based. The gist of the method: as §2
Data set [21] can be described thus: Drug uptake in Sprague-Dawley rat brain at 30 mg/kg, po measured at 2 hrs post dose by LC/MS-MS analysis. The class given is ADME, organism-based. The conditions noted are these: read-out: Drug uptake. The gist of the method: as §2
The nature of data set [22]: Ratio of drug uptake in Sprague-Dawley rat brain to plasma at 30 mg/kg, po measured at 7 hrs post dose by LC/MS-MS analysis. The conditions noted are these: read-out: BPR. The data set is classed as ADME, organism-based. The gist of the method:
as §2

The nature of data set [23]: Plasma concentration in Sprague-Dawley rat at 1 mg/kg, iv measured at 1 hr post dose by LC/MS-MS analysis. The class given is ADME, organism-based.
A short description of data set [24]: Substrate activity at rat P-gp. The data set is classed as ADME.
Data set [25] can be described thus: Substrate activity at human P-gp. The data set is classed as ADME.
The nature of data set [26]: Ratio of drug uptake in Sprague-Dawley rat brain to plasma at 1 mg/kg, iv measured at 1 hr post dose by LC/MS-MS analysis. The data set is classed as ADME, organism-based. The conditions noted are these: read-out: BPR.
Data set [27] is described as follows: Drug uptake in Sprague-Dawley rat brain at 1 mg/kg, iv measured at 1 hr post dose by LC/MS-MS analysis.
Data set [28] is described as follows: Plasma concentration in Sprague-Dawley rat at 30 mg/kg, po measured at 7 hrs post dose by LC/MS-MS analysis. The class given is ADME, organism-based. The method in brief:
as §2

Data set [29] can be described thus: Drug uptake in Sprague-Dawley rat brain at 30 mg/kg, po measured at 7 hrs post dose by LC/MS-MS analysis. The class given is ADME, organism-based. The following applies: read-out: Drug uptake. The gist of the method:
as §2

Sequence of 5-hydroxytryptamine receptor 2A (P28223 whole entry): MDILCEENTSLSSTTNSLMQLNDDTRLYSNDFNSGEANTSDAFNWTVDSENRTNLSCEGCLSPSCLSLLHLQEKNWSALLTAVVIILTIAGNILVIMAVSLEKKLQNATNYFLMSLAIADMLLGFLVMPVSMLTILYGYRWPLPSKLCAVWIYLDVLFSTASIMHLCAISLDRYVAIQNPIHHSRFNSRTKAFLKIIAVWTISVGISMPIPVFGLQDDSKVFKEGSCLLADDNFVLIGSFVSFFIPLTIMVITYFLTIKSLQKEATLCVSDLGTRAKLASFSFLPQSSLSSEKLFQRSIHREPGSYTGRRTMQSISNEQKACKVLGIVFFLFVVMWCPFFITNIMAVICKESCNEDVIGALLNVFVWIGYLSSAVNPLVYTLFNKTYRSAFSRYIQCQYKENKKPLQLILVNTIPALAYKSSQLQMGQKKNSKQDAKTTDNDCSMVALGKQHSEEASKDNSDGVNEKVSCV
Sequence of 5-hydroxytryptamine receptor 2B (P41595 whole entry): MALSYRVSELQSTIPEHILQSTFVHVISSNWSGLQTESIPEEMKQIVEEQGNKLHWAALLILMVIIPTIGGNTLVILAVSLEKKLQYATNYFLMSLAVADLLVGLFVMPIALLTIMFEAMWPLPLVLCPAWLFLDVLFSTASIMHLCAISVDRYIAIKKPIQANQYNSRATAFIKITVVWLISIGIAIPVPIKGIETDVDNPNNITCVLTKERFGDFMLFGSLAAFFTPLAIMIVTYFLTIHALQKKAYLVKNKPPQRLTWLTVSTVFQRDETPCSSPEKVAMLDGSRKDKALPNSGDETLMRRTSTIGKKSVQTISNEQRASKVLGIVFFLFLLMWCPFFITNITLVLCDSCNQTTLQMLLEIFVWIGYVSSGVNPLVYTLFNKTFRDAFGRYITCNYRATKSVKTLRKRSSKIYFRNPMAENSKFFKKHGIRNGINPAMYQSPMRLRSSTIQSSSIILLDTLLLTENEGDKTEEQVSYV

Consider `Cc1[nH]c(-c2cccc3ccccc23)cc1C(=O)N1CCC(CO)CC1`, for which the results for the fraction unbound in data set [1] and in data set [12] were 0.017 and 0.075, respectively. The values for the pEC50 in data set [2], in data set [10] and in data set [13] were 7.92, under 5.00 and under 5.00, respectively. Also, the concentration at 1 h was 202 nM in [3] and 1140 nM in data set [15]. Besides, the remaining at 10 min stood at 76% in data set [4] and 44% in [17]. Besides, the half-life (commonly the time in which the quantity being followed falls by half) in data set [5] is 41 min; in data set [7] it was 11 min. The Papp amounted to 62.4 ×10⁻⁶ cm/s in [6] and 49.2 ×10⁻⁶ cm/s in data set [16]. The Intrinsic activity in [8] came to 0.9. Moreover, the Kp at 1 h in data set [9] is 0.2. In data set [11], the efflux ratio (as a rule, the permeability from basolateral to apical divided by that in the opposite direction, in the common usage) amounted to 1.3. Besides, in [14], the Papp B→A was determined as 21.9 ×10⁻⁶ cm/s. Further, in data set [18], the Papp A→B came out at 17.2 ×10⁻⁶ cm/s.
Take `Cn1nc(-c2cccc3ccccc23)cc1C(=O)N1CCC(CO)CC1`: the fraction unbound in data set [1] was 0.023; in [12], 0.076. The pEC50 – broadly, −log10 of the EC50, conventionally taken in molar units – in [2] is 8.22; in [10] it was under 5.00; in data set [13] it was 7.12. The remaining at 10 min in data set [4] stood at 92%; in data set [17] it was 37%. Besides, the Kp at 2 h in data set [19] turned out to be 0.3. In addition, the half-life was found to be 36 min in [5] and 8 min in data set [7]. In addition, the Papp was 58.8 ×10⁻⁶ cm/s in data set [6] and 61.3 ×10⁻⁶ cm/s in data set [16]. For the same compound, the Intrinsic activity in data set [8] is 1. Moreover, in data set [11], the efflux ratio worked out at 0.5. Also, the concentration at 2 h in data set [20] was determined as 2480 nM; in data set [21] it was 721 nM. Besides, the Papp B→A in [14] came out at 16.8 ×10⁻⁶ cm/s. The Papp A→B in [18] worked out at 32.3 ×10⁻⁶ cm/s.
Regarding `Cc1nc(-c2cccc3ccccc23)sc1C(=O)N1CCC(CO)CC1`, the results for the fraction unbound in data set [1] and in data set [12] were 0.005 and 0.004, respectively. In addition, in data set [22], the Kp at 7 h worked out at 0.05. In addition, the pEC50 is 8.22 in data set [2], under 5.00 in data set [10] and under 5.00 in data set [13]. The remaining at 10 min in data set [4] is 80%; in data set [17] it was 24%. Also, the results for the concentration at 1 h in data set [23] and in data set [27] were 569 nM and 76 nM, respectively. In addition, the half-life in data set [5] amounted to 21 min; in [7] it was 6 min. The figures for the Papp in data set [6] and in [16] were 60.7 ×10⁻⁶ cm/s and 73.9 ×10⁻⁶ cm/s, respectively. The Intrinsic activity in [8] is 1 to 1.1. Also, the Activity entry is recorded as “Active” in data set [24] and “Not Active” in data set [25]. In addition, the efflux ratio in data set [11] came to 0.5. Also, the Kp at 1 h in data set [26] came to 0.15. Besides, the Papp B→A in data set [14] stood at 17.5 ×10⁻⁶ cm/s. The values for the concentration at 7 h in [28] and in [29] were 736 nM and 35 nM, respectively. Further, the Papp A→B in data set [18] was 32.9 ×10⁻⁶ cm/s.
